ChEMBL document CHEMBL1147862, “Studies on synthesis and pharmacological activities of 3,6-disubstituted-1,2,4-triazolo[3,4-b]-1,3,4-thiadiazoles and their dihydro analogues” (2007)

Assays:
Assay type in all cases: functional
Bacillus subtilis [1] = experiment: Antibacterial activity against Bacillus subtilis at 20 ug/ml by agar plate diffusion technique; conditions: read-out: IZ
Rattus norvegicus [2] = experiment: Antiinflammatory activity in Wistar Albino rat assessed as inhibition of carrageenan-induced paw oedema at 20 mg/kg after 2 hrs relative to control
Outline: (§1)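 Wistar albino rats, 150–200 g, six per group, dosed orally with a 20 mg/kg suspension; control gets 0.1 ml 1% gum acacia. After 30 min, 0.1 ml 1% carrageenan in saline is injected subplantar into the right hind paw. Paw volume is read by plethysmograph at 0–4 h. Inhibition = 100(1 − Vtest/Vcontrol) on mean volume increase.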

Mus musculus [3] = experiment: Analgesic activity in Swiss mouse assessed as increase in reaction time at 20 mg/kg, po after 60 mins by Eddy's hot plate technique
Outline: (§2)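 Swiss mice of either sex, 25–35 g, placed one at a time on a hot plate held at 55 °C. End point is paw licking or jumping, whichever comes first, with a 15 s cut-off to avoid paw injury. Reaction time is recorded and reported as percent increase in reaction time.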

Pseudomonas aeruginosa [4] = experiment: Antibacterial activity against Pseudomonas aeruginosa at 30 ug/ml by agar plate diffusion technique; conditions: read-out: IZ
Rattus norvegicus [5] = experiment: Antiinflammatory activity in Wistar Albino rat assessed as inhibition of carrageenan-induced paw oedema at 20 mg/kg after 4 hrs relative to control; outline: as §1
Staphylococcus aureus [6] = experiment: Antibacterial activity against Staphylococcus aureus at 30 ug/ml by agar plate diffusion technique; conditions: read-out: IZ
Candida albicans [7] = experiment: Antifungal activity against Candida albicans at 10 ug/ml by paper disc method; conditions: read-out: IZ
Aspergillus niger [8] = experiment: Antifungal activity against Aspergillus niger at 20 ug/ml by paper disc method; conditions: read-out: IZ
Aspergillus niger [9] = experiment: Antifungal activity against Aspergillus niger at 30 ug/ml by paper disc method; conditions: read-out: IZ
Candida albicans [10] = experiment: Antifungal activity against Candida albicans at 20 ug/ml by paper disc method; conditions: read-out: IZ
Staphylococcus aureus [11] = experiment: Antibacterial activity against Staphylococcus aureus at 20 ug/ml by agar plate diffusion technique; conditions: read-out: IZ
Aspergillus niger [12] = experiment: Antifungal activity against Aspergillus niger at 10 ug/ml by paper disc method; conditions: read-out: IZ
Escherichia coli [13] = experiment: Antibacterial activity against Escherichia coli at 10 ug/ml by agar plate diffusion technique; conditions: read-out: IZ
Rattus norvegicus [14] = experiment: Antiinflammatory activity in Wistar Albino rat assessed as inhibition of carrageenan-induced paw oedema at 20 mg/kg after 3 hrs relative to control; outline: as §1
Rattus norvegicus [15] = experiment: Antiinflammatory activity in Wistar Albino rat assessed as inhibition of carrageenan-induced paw oedema at 20 mg/kg after 1 hr relative to control; outline: as §1
Bacillus subtilis [16] = experiment: Antibacterial activity against Bacillus subtilis at 10 ug/ml by agar plate diffusion technique; conditions: read-out: IZ
Escherichia coli [17] = experiment: Antibacterial activity against Escherichia coli at 30 ug/ml by agar plate diffusion technique; conditions: read-out: IZ
Staphylococcus aureus [18] = experiment: Antibacterial activity against Staphylococcus aureus at 10 ug/ml by agar plate diffusion technique; conditions: read-out: IZ
Pseudomonas aeruginosa [19] = experiment: Antibacterial activity against Pseudomonas aeruginosa at 20 ug/ml by agar plate diffusion technique; conditions: read-out: IZ
Mus musculus [20] = experiment: Analgesic activity in Swiss mouse assessed as increase in reaction time at 20 mg/kg, po after 30 mins by Eddy's hot plate technique; outline: as §2
Candida albicans [21] = experiment: Antifungal activity against Candida albicans at 30 ug/ml by paper disc method; conditions: read-out: IZ
Bacillus subtilis [22] = experiment: Antibacterial activity against Bacillus subtilis at 30 ug/ml by agar plate diffusion technique; conditions: read-out: IZ
Mus musculus [23] = experiment: Analgesic activity in Swiss mouse assessed as increase in reaction time at 20 mg/kg, po after 90 mins by Eddy's hot plate technique; outline: as §2
Pseudomonas aeruginosa [24] = experiment: Antibacterial activity against Pseudomonas aeruginosa at 10 ug/ml by agar plate diffusion technique; conditions: read-out: IZ
Escherichia coli [25] = experiment: Antibacterial activity against Escherichia coli at 20 ug/ml by agar plate diffusion technique; conditions: read-out: IZ

COc1ccc(Cl)c(-c2nnc3n2NC(c2ccco2)S3)c1 (stereo not given)
zone of inhibition at 20 µg/mL (Bacillus subtilis [1]): 7.68 mm | inhibition in vivo at 20 mg/kg (Rattus norvegicus [2]): 18.7% | Activity (Mus musculus [3]): 12.55% | zone of inhibition at 30 µg/mL (Pseudomonas aeruginosa [4]): 14.2 mm | inhibition in vivo at 20 mg/kg (Rattus norvegicus [5]): 25.6% | zone of inhibition at 30 µg/mL (Staphylococcus aureus [6]): 14.1 mm | zone of inhibition at 10 µg/mL (Candida albicans [7]): 5.19 mm | zone of inhibition at 20 µg/mL (Aspergillus niger [8]): 7.13 mm | zone of inhibition at 30 µg/mL (Aspergillus niger [9]): 13.1 mm | zone of inhibition at 20 µg/mL (Candida albicans [10]): 10.3 mm | zone of inhibition at 20 µg/mL (Staphylococcus aureus [11]): 8.61 mm | zone of inhibition at 10 µg/mL (Aspergillus niger [12]): 5.16 mm | zone of inhibition at 10 µg/mL (Escherichia coli [13]): 4.12 mm | inhibition in vivo at 20 mg/kg (Rattus norvegicus [14]): 23.1% | inhibition in vivo at 20 mg/kg (Rattus norvegicus [15]): 13.9% | zone of inhibition at 10 µg/mL (Bacillus subtilis [16]): 4.39 mm | zone of inhibition at 30 µg/mL (Escherichia coli [17]): 14.4 mm | zone of inhibition at 10 µg/mL (Staphylococcus aureus [18]): 4.82 mm | zone of inhibition at 20 µg/mL (Pseudomonas aeruginosa [19]): 8.95 mm | Activity (Mus musculus [20]): 6.24% | zone of inhibition at 30 µg/mL (Candida albicans [21]): 14.8 mm | zone of inhibition at 30 µg/mL (Bacillus subtilis [22]): 13.6 mm | Activity (Mus musculus [23]): 23.89% | zone of inhibition at 10 µg/mL (Pseudomonas aeruginosa [24]): 4.82 mm | zone of inhibition at 20 µg/mL (Escherichia coli [25]): 7.39 mm

COc1ccc(Cc2nnc3n2NC(c2cccn2C)S3)cc1OC (stereo not given)
zone of inhibition at 20 µg/mL (Bacillus subtilis [1]): 6.3 mm | inhibition in vivo at 20 mg/kg (Rattus norvegicus [2]): 15.8% | Activity (Mus musculus [3]): 10.24% | zone of inhibition at 30 µg/mL (Pseudomonas aeruginosa [4]): 11.4 mm | inhibition in vivo at 20 mg/kg (Rattus norvegicus [5]): 19.9% | zone of inhibition at 30 µg/mL (Staphylococcus aureus [6]): 10.6 mm | zone of inhibition at 10 µg/mL (Candida albicans [7]): 4.18 mm | zone of inhibition at 20 µg/mL (Aspergillus niger [8]): 7.9 mm | zone of inhibition at 30 µg/mL (Aspergillus niger [9]): 12.6 mm | zone of inhibition at 20 µg/mL (Candida albicans [10]): 7.1 mm | zone of inhibition at 20 µg/mL (Staphylococcus aureus [11]): 5.92 mm | zone of inhibition at 10 µg/mL (Aspergillus niger [12]): 4.35 mm | zone of inhibition at 10 µg/mL (Escherichia coli [13]): 3.95 mm | inhibition in vivo at 20 mg/kg (Rattus norvegicus [14]): 18.4% | inhibition in vivo at 20 mg/kg (Rattus norvegicus [15]): 13.4% | zone of inhibition at 10 µg/mL (Bacillus subtilis [16]): 3.3 mm | zone of inhibition at 30 µg/mL (Escherichia coli [17]): 10.2 mm | zone of inhibition at 10 µg/mL (Staphylococcus aureus [18]): 3.74 mm | zone of inhibition at 20 µg/mL (Pseudomonas aeruginosa [19]): 7.48 mm | Activity (Mus musculus [20]): 5.62% | zone of inhibition at 30 µg/mL (Candida albicans [21]): 12.1 mm | zone of inhibition at 30 µg/mL (Bacillus subtilis [22]): 9.12 mm | Activity (Mus musculus [23]): 19.24% | zone of inhibition at 10 µg/mL (Pseudomonas aeruginosa [24]): 4.12 mm | zone of inhibition at 20 µg/mL (Escherichia coli [25]): 6.71 mm

Cc1occc1-c1nnc2sc(-c3ccnc(F)c3)nn12
zone of inhibition at 20 µg/mL (Bacillus subtilis [1]): 14.8 mm | inhibition in vivo at 20 mg/kg (Rattus norvegicus [2]): 18.2% | Activity (Mus musculus [3]): 6.2% | zone of inhibition at 30 µg/mL (Pseudomonas aeruginosa [4]): 21.3 mm | inhibition in vivo at 20 mg/kg (Rattus norvegicus [5]): 24.4% | zone of inhibition at 30 µg/mL (Staphylococcus aureus [6]): 20.2 mm | zone of inhibition at 10 µg/mL (Candida albicans [7]): 8.82 mm | zone of inhibition at 20 µg/mL (Aspergillus niger [8]): 13 mm | zone of inhibition at 30 µg/mL (Aspergillus niger [9]): 22.7 mm | zone of inhibition at 20 µg/mL (Candida albicans [10]): 16.6 mm | zone of inhibition at 20 µg/mL (Staphylococcus aureus [11]): 14.2 mm | zone of inhibition at 10 µg/mL (Aspergillus niger [12]): 7.36 mm | zone of inhibition at 10 µg/mL (Escherichia coli [13]): 8.54 mm | inhibition in vivo at 20 mg/kg (Rattus norvegicus [14]): 20.4% | inhibition in vivo at 20 mg/kg (Rattus norvegicus [15]): 16.7% | zone of inhibition at 10 µg/mL (Bacillus subtilis [16]): 8.12 mm | zone of inhibition at 30 µg/mL (Escherichia coli [17]): 20.8 mm | zone of inhibition at 10 µg/mL (Staphylococcus aureus [18]): 7.9 mm | zone of inhibition at 20 µg/mL (Pseudomonas aeruginosa [19]): 15.2 mm | Activity (Mus musculus [20]): 4.13% | zone of inhibition at 30 µg/mL (Candida albicans [21]): 23.8 mm | zone of inhibition at 30 µg/mL (Bacillus subtilis [22]): 19.9 mm | Activity (Mus musculus [23]): 16.43% | zone of inhibition at 10 µg/mL (Pseudomonas aeruginosa [24]): 8.39 mm | zone of inhibition at 20 µg/mL (Escherichia coli [25]): 14.3 mm

Cc1occc1-c1nnc2n1NC(c1cccn1C)S2 (stereo not given)
zone of inhibition at 20 µg/mL (Bacillus subtilis [1]): 7.48 mm | inhibition in vivo at 20 mg/kg (Rattus norvegicus [2]): 18.9% | Activity (Mus musculus [3]): 16.8% | zone of inhibition at 30 µg/mL (Pseudomonas aeruginosa [4]): 13.2 mm | inhibition in vivo at 20 mg/kg (Rattus norvegicus [5]): 22.4% | zone of inhibition at 30 µg/mL (Staphylococcus aureus [6]): 11.2 mm | zone of inhibition at 10 µg/mL (Candida albicans [7]): 4.5 mm | zone of inhibition at 20 µg/mL (Aspergillus niger [8]): 8.08 mm | zone of inhibition at 30 µg/mL (Aspergillus niger [9]): 13.7 mm | zone of inhibition at 20 µg/mL (Candida albicans [10]): 8.06 mm | zone of inhibition at 20 µg/mL (Staphylococcus aureus [11]): 6.23 mm | zone of inhibition at 10 µg/mL (Aspergillus niger [12]): 4.93 mm | zone of inhibition at 10 µg/mL (Escherichia coli [13]): 4.11 mm | inhibition in vivo at 20 mg/kg (Rattus norvegicus [14]): 21.5% | inhibition in vivo at 20 mg/kg (Rattus norvegicus [15]): 14.6% | zone of inhibition at 10 µg/mL (Bacillus subtilis [16]): 4.52 mm | zone of inhibition at 30 µg/mL (Escherichia coli [17]): 12.1 mm | zone of inhibition at 10 µg/mL (Staphylococcus aureus [18]): 4.42 mm | zone of inhibition at 20 µg/mL (Pseudomonas aeruginosa [19]): 7.9 mm | Activity (Mus musculus [20]): 7.55% | zone of inhibition at 30 µg/mL (Candida albicans [21]): 13.2 mm | zone of inhibition at 30 µg/mL (Bacillus subtilis [22]): 11.4 mm | Activity (Mus musculus [23]): 21.96% | zone of inhibition at 10 µg/mL (Pseudomonas aeruginosa [24]): 4.36 mm | zone of inhibition at 20 µg/mL (Escherichia coli [25]): 7.19 mm
